{"source": "ChEMBL document CHEMBL1921704", "about": "“Discovery of N-aryl-2-acylindole human glucagon receptor antagonists” (Bioorg Med Chem Lett, 2011)", "key": {"[1]": {"target": "T1, Glucagon receptor (Homo sapiens, UniProt P47871)", "T1 sequence (P47871 whole entry)": "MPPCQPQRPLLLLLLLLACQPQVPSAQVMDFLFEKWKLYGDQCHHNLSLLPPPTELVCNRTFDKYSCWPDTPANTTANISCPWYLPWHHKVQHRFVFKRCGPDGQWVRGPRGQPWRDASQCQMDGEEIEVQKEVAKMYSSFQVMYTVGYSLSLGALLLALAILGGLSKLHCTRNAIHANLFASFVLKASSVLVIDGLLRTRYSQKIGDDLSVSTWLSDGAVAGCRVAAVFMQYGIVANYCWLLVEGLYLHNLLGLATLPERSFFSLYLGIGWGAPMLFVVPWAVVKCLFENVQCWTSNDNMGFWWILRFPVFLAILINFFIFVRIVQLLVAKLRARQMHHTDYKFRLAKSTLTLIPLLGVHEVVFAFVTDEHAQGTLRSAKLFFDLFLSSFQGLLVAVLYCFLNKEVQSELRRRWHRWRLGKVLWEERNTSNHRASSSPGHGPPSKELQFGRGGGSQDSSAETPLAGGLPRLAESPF", "experiment": "Displacement of [125I]-glucagon from human glucagon receptor expressed in CHO cells after 4 to 12 hrs by scintillation proximity assay", "format": "cell-based", "method_in_brief": "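Scintillation proximity assay on membranes from CHO cells expressing hGCGR, measuring inhibition of ¹²⁵I-labelled glucagon binding. IC50 reported as the average rounded to two significant figures, with standard error of the mean when more than one measurement was made.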"}, "[2]": {"target": "T1, Glucagon receptor", "experiment": "Antagonist activity at human glucagon receptor expressed in CHO cells assessed as inhibition of forskolin/glucagon-induced cAMP production preincubated for 30 mins before glucagon challenge measured after 30 mins using [125I]-cAMP by liquid scintillation counting", "format": "functional, cell-based", "method_in_brief": "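Glucagon-induced cAMP production measured in CHO cells transfected with hGCGR. IC50 reported as the average rounded to two significant figures, with SEM when measured more than once.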"}, "[3]": {"experiment": "Half life in rat at 1 mg/kg, iv and 2 mg/kg, po", "format": "ADME, organism-based", "settings": "in vivo", "method_in_brief": "(§1)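 Rat PK with dosing at 1 mg/kg IV and 2 mg/kg PO, vehicle DMSO/water/PEG400 15:35:55. Parameters were plasma clearance, Vd, t1/2, dose-normalised PO AUC and Cmax, and %F.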"}, "[4]": {"experiment": "Plasma clearance in rat at 1 mg/kg, iv and 2 mg/kg, po", "format": "ADME, organism-based", "method_in_brief": "as §1"}, "[5]": {"experiment": "Oral bioavailability in rat at 2 mg/kg", "format": "ADME, organism-based", "settings": "in vivo", "method_in_brief": "as §1"}, "[6]": {"test_system": "Rattus norvegicus", "experiment": "Dose normalised Cmax in rat at 1 mg/kg, iv and 2 mg/kg, po", "format": "ADME, organism-based", "settings": "in vivo", "method_in_brief": "as §1"}, "[7]": {"test_system": "Rattus norvegicus", "experiment": "Dose normalised AUC in rat at 2 mg/kg, po", "format": "ADME, organism-based", "parameters": "dose 2 mg/kg, route oral", "settings": "in vivo", "method_in_brief": "as §1"}, "[8]": {"experiment": "Volume of distribution in rat at 1 mg/kg, iv and 2 mg/kg, po", "format": "ADME, organism-based", "settings": "in vivo", "method_in_brief": "as §1"}, "[9]": {"experiment": "Oral bioavailability in rat", "format": "ADME, organism-based", "settings": "in vivo", "method_in_brief": "as §1"}, "[10]": {"experiment": "Clearance in rat", "format": "ADME, organism-based", "settings": "in vivo", "method_in_brief": "as §1"}}, "data": [{"smiles": "CCCC[C@@H](Cc1ccc(C(=O)NCCC(=O)O)cc1)C(=O)c1cc2cc(Cl)ccc2n1-c1cccc(C(F)(F)F)c1", "values": [{"measurement": "IC50", "setting": "[1]", "result": 16, "unit": "nM"}, {"measurement": "IC50", "setting": "[2]", "result": 42, "unit": "nM"}]}, {"smiles": "CCCCC[C@@H](Cc1ccc(C(=O)NCCC(=O)O)cc1)C(=O)c1cc2cc(C)ccc2n1-c1cccc(C(F)(F)F)c1", "values": [{"measurement": "IC50", "setting": "[1]", "result": 12, "unit": "nM"}, {"measurement": "IC50", "setting": "[2]", "result": 24, "unit": "nM"}]}, {"smiles": "O=C(O)CCNC(=O)c1ccc(C[C@H](CC2CC2)C(=O)c2cc3cc(Cl)ccc3n2-c2cccc(C(F)(F)F)c2)cc1", "values": [{"measurement": "IC50", "setting": "[1]", "result": 37, "unit": "nM"}, {"measurement": "IC50", "setting": "[2]", "result": 55, "unit": "nM"}]}, {"smiles": "CCC[C@@H](Cc1ccc(C(=O)NCCC(=O)O)cc1)C(=O)c1cc2cc(Cl)ccc2n1-c1cccc(C(F)(F)F)c1", "values": [{"measurement": "half-life", "setting": "[3]", "result": 1.7, "unit": "h"}, {"measurement": "clearance", "setting": "[4]", "result": 14.2, "unit": "mL/min/kg"}, {"measurement": "bioavailability", "setting": "[5]", "result": 42, "unit": "%"}, {"measurement": "IC50", "setting": "[1]", "result": 17, "unit": "nM"}, {"measurement": "IC50", "setting": "[2]", "result": 55, "unit": "nM"}, {"measurement": "Cmax/dose", "setting": "[6]", "result": 250, "unit": "nM"}, {"measurement": "AUC/dose", "setting": "[7]", "result": 0.85, "unit": "µM·h"}, {"measurement": "Vd", "setting": "[8]", "result": 1.5, "unit": "L/kg"}]}, {"smiles": "CCCC(Cc1ccc(C(=O)NCCC(=O)O)cc1)C(=O)c1cc2cc(Cl)ccc2n1-c1ccc(OC(F)(F)F)cc1", "note": "(single isomer, unassigned)", "values": [{"measurement": "IC50", "setting": "[1]", "result": 28, "unit": "nM"}, {"measurement": "IC50", "setting": "[2]", "result": 45, "unit": "nM"}]}, {"smiles": "CCCC(Cc1ccc(C(=O)NCCC(=O)O)cc1)C(=O)c1cc2cc(Cl)ccc2n1-c1ccc(OC)c(C(F)(F)F)c1", "note": "(single isomer, unassigned)", "values": [{"measurement": "IC50", "setting": "[1]", "result": 23, "unit": "nM"}, {"measurement": "IC50", "setting": "[2]", "result": 39, "unit": "nM"}]}, {"smiles": "O=C(Nc1nnn[nH]1)c1ccc(Cn2c(C(=O)c3ccc(OC(F)(F)F)cc3)cc3ccc(C(F)(F)F)cc32)cc1", "values": [{"measurement": "IC50", "setting": "[1]", "result": 51, "unit": "nM"}, {"measurement": "bioavailability", "setting": "[9]", "result": 40, "unit": "%"}, {"measurement": "clearance", "setting": "[10]", "result": 10, "unit": "mL/min/kg"}]}, {"smiles": "CCCC(Cc1ccc(C(=O)NCCC(=O)O)cc1)C(=O)c1cc2cc(Cl)ccc2n1-c1cc(Cl)cc(Cl)c1", "note": "(single isomer, unassigned)", "values": [{"measurement": "IC50", "setting": "[1]", "result": 110, "unit": "nM"}]}, {"smiles": "CCCC(Cc1ccc(C(=O)NCCC(=O)O)cc1)C(=O)c1cc2cc(Cl)ccc2n1-c1ccc(C(F)(F)F)cc1", "note": "(single isomer, unassigned)", "values": [{"measurement": "IC50", "setting": "[1]", "result": 31, "unit": "nM"}, {"measurement": "IC50", "setting": "[2]", "result": 30, "unit": "nM"}]}, {"smiles": "CCCCC[C@@H](Cc1ccc(C(=O)NCCC(=O)O)cc1)C(=O)c1cc2cc(C(F)(F)F)ccc2n1-c1cccc(C(F)(F)F)c1", "values": [{"measurement": "IC50", "setting": "[1]", "result": 16, "unit": "nM"}, {"measurement": "IC50", "setting": "[2]", "result": 44, "unit": "nM"}]}, {"smiles": "CCCCC[C@@H](Cc1ccc(C(=O)NCCC(=O)O)cc1)C(=O)c1cc2cc(OC(F)(F)F)ccc2n1-c1cccc(C(F)(F)F)c1", "values": [{"measurement": "IC50", "setting": "[1]", "result": 5.7, "unit": "nM"}, {"measurement": "IC50", "setting": "[2]", "result": 17, "unit": "nM"}]}, {"smiles": "CCCC(Cc1ccc(C(=O)NCCC(=O)O)cc1)C(=O)c1cc2cc(Cl)ccc2n1-c1ccc2c(c1)OCCO2", "note": "(single isomer, unassigned)", "values": [{"measurement": "IC50", "setting": "[1]", "result": 28, "unit": "nM"}, {"measurement": "IC50", "setting": "[2]", "result": 49, "unit": "nM"}]}, {"smiles": "CCCCC[C@@H](Cc1ccc(C(=O)NCCC(=O)O)cc1)C(=O)c1cc2cc(OC)ccc2n1-c1cccc(C(F)(F)F)c1", "values": [{"measurement": "IC50", "setting": "[1]", "result": 26, "unit": "nM"}, {"measurement": "IC50", "setting": "[2]", "result": 35, "unit": "nM"}]}, {"smiles": "CCCC(Cc1ccc(C(=O)NCCC(=O)O)cc1)C(=O)c1cc2cc(Cl)ccc2n1-c1cccc(F)c1", "note": "(single isomer, unassigned)", "values": [{"measurement": "IC50", "setting": "[1]", "result": 47, "unit": "nM"}, {"measurement": "IC50", "setting": "[2]", "result": 150, "unit": "nM"}]}]}
